Data set [1] deals with Staphylococcus aureus. The data set can be described thus: Antibacterial activity against methicillin-resistant Staphylococcus aureus at 100 ug/ml by NCCLS method. In kind it is functional, organism-based.
Data set [2] has as its system Staphylococcus aureus. Description: Antibacterial activity against Staphylococcus aureus by NCCLS method. Format: functional, organism-based. Put shortly:
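Microdilution per CLSI (formerly NCCLS). Samples run in duplicate, diluted in 0.9% saline in 96-well plates, then microbial suspensions added to reach the target inocula. Media and solvent controls in every assay. IC50 read from a plot of percent growth against concentration. MIC taken as the lowest concentration with no detectable growth; MBC as the lowest concentration that kills the organism.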

Data set [3] deals with Escherichia coli. Description: Antibacterial activity against Escherichia coli at 100 ug/ml by NCCLS method. Format: functional, organism-based.
Data set [4] concerns Staphylococcus aureus. Description: Antibacterial activity against methicillin-resistant Staphylococcus aureus by NCCLS method. Format: functional, organism-based. In outline:
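MRSA tested in vitro by CLSI (formerly NCCLS) broth microdilution. Samples were diluted in 0.9% saline and run in duplicate in 96-well microplates. Cell suspension was added to reach the target inoculum, with media and solvent controls included. IC50 was taken from percent growth plotted against concentration. MIC was the lowest concentration with no detectable growth; MBC was the lowest concentration that killed the organism.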

The test system of data set [5] is Cryptococcus neoformans. Description: Antifungal activity against Cryptococcus neoformans at 100 ug/ml by NCCLS method. Format: functional, organism-based.
For data set [6], the system named is Mycobacterium intracellulare. Description: Antibacterial activity against Mycobacterium intracellular at 100 ug/ml by NCCLS method. Format: functional, organism-based.
Data set [7] relates to Vero. Description: Cytotoxicity against african green monkey Vero cells up to 100 ug/ml. Format: cell-based. To be noted: chlorocebus sabaeus.
For data set [8], the system named is Pseudomonas aeruginosa. Description: Antibacterial activity against Pseudomonas aeruginosa at 100 ug/ml by NCCLS method. In kind it is functional, organism-based.
The subject of data set [9] is Candida albicans. Description: Antifungal activity against Candida albicans at 100 ug/ml by NCCLS method. Format: functional, organism-based.
The test system of data set [10] is Aspergillus fumigatus. The data set can be described thus: Antifungal activity against Aspergillus fumigatus at 100 ug/ml by NCCLS method. Format: functional, organism-based.
Data set [11] relates to Mus musculus. The data set can be described thus: Toxicity in CD1 mouse up to 20 mg/kg, ip after 2 days. In kind it is organism-based. Also on record: dose 20 mg/kg, route intraperitoneal. To be noted: in vivo, 48 h. In outline:
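Preliminary tolerance study: CD-1 mice dosed ip daily for 2 days at up to 20 mg/kg and watched for untoward effects.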

Data set [12] relates to Staphylococcus aureus. The data set can be described thus: Antibacterial activity against Staphylococcus aureus infected in CD1 mouse thigh muscle assessed as reduction in colony forming unit at 15 mg/kg, ip administered 2 hrs after infection measured after 48 hrs relative to control. Also noted: scale not given: the % may be the effect or the level left. Format: functional, Muscle tissue. To be noted: route intraperitoneal. Put shortly:
(§1)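 Neutropenic thigh infection in CD-1 mice. Neutropenia induced by cyclophosphamide 100 mg/kg ip on days -4 and -1. Each rear thigh inoculated im with MRSA, 1.5 × 10⁶ cfu in 50 μL. n = 2 mice per group, each thigh a data point. Compound given ip starting 2 h post-inoculation; saline and vancomycin controls. Sacrifice at 48 h; thighs weighed, homogenized in 5.0 mL saline, plated for cfu/g tissue.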

The test system of data set [13] is Staphylococcus aureus. The data set can be described thus: Antibacterial activity against Staphylococcus aureus infected in CD1 mouse thigh muscle assessed as reduction in colony forming unit at 3.0 mg/kg, ip administered 2 hrs after infection measured after 48 hrs. In kind it is functional, Muscle tissue. To be noted: route intraperitoneal. Put shortly: as §1

Data set [14] concerns Staphylococcus aureus. The data set can be described thus: Antibacterial activity against Staphylococcus aureus infected in CD1 mouse thigh muscle assessed as reduction in colony formation unit at 3.0 mg/kg, ip administered 2 hrs after infection measured after 48 hrs relative to control. Also noted: scale not given: the % may be the effect or the level left. The following applies: route intraperitoneal. Format: functional, Muscle tissue. Put shortly:
as §1

For data set [15], the system named is Staphylococcus aureus. The data set can be described thus: Antibacterial activity against Staphylococcus aureus infected in CD1 mouse thigh muscle assessed as reduction in colony forming unit at 15 mg/kg, ip administered 2 hrs after infection measured after 48 hrs. In kind it is functional, Muscle tissue. The following applies: route intraperitoneal. In outline:
as §1

Each structure is given as a SMILES string. ≈ marks a conversion by molar mass, not a printed value. Calls of active or inactive are those of the source. No cut-off for these calls is given here.

Consider `CCN1CCN(C(=O)N[C@@H](C(=O)N[C@@H]2C(=O)N3[C@@H]2SC(C)(C)[C@@H]3C(=O)O)c2ccccc2)C(=O)C1=O` [PIPERACILLIN], for which, in data set [1], the IC50 result is “Not Active” and the MIC result was “inactive”.
Consider `COc1cccc(OC)c1C(=O)N[C@@H]1C(=O)N2[C@@H]1SC(C)(C)[C@@H]2C(=O)O` [METHICILLIN], for which, in data set [1], the IC50 result is listed as “Not Active” and the MIC entry is “inactive”. In data set [2], this molecule had an IC50 of 0.4 µg/mL (≈ 1.05 µM) and an MIC of 2.5 µg/mL (≈ 6.57 µM).
`C[C@@H]1O[C@@H](Oc2c(-c3ccc(O)cc3)oc3cc(O)cc(O)c3c2=O)[C@H](OC(=O)/C=C/c2ccc(O)cc2)[C@H](OC(=O)/C=C\c2ccc(O)cc2)[C@H]1O`: the outcome in data set [3], in data set [5], in data set [6], in data set [8], in data set [9] and in data set [10] was inactive. Further, the IC50 is 1.6 µg/mL (≈ 2.21 µM) in data set [2] and 0.8 µg/mL (≈ 1.1 µM) in data set [4]. In addition, the MIC in data set [2] worked out at 5.8 µg/mL (≈ 8 µM); in [4] it was 1.7 µg/mL (≈ 2.35 µM). In data set [7], the Activity entry is recorded as “Non-toxic”.
As for `O=C(O)c1cn(C2CC2)c2cc(N3CCNCC3)c(F)cc2c1=O` [CIPROFLOXACIN], the MIC in data set [2] was found to be 0.4 µg/mL (≈ 1.21 µM); in data set [4], 0.3 µg/mL (≈ 0.905 µM).
Consider `Cc1onc(-c2ccccc2Cl)c1C(=O)N[C@@H]1C(=O)N2[C@@H]1SC(C)(C)[C@@H]2C(=O)O` [CLOXACILLIN], for which, in data set [4], the IC50 was determined as 8.9 µg/mL (≈ 20.4 µM).
Turning to `C[C@@H]1O[C@@H](Oc2c(-c3ccc(O)cc3)oc3cc(O)cc(O)c3c2=O)[C@H](OC(=O)/C=C\c2ccc(O)cc2)[C@H](OC(=O)/C=C/c2ccc(O)cc2)[C@H]1O`, the outcome in data set [3], in data set [5], in [6], in data set [8], in data set [9] and in data set [10] was inactive. Further, the IC50 in data set [2] was 1.4 µg/mL (≈ 1.93 µM); in data set [4] it was 0.7 µg/mL (≈ 0.966 µM). Also, the MIC in [2] turned out to be 3.8 µg/mL (≈ 5.24 µM); in data set [4] it was 1.3 µg/mL (≈ 1.79 µM). In addition, the Activity entry in data set [7] is “Non-toxic”.
With `C[C@@H]1O[C@@H](Oc2c(-c3ccc(O)cc3)oc3cc(O)cc(O)c3c2=O)[C@H](OC(=O)/C=C/c2ccc(O)cc2)[C@H](OC(=O)/C=C/c2ccc(O)cc2)[C@H]1O`, the Activity entry in data set [11] was “Non-toxic”; in data set [12], 78%; in data set [13], 2.6 ×10⁷ /g; in [14], 67%; in data set [15] it was 1.8 ×10⁷ /g; in data set [7], “Non-toxic”. Also, the outcome in [3], in data set [5], in data set [6], in [8], in [9] and in data set [10] was inactive. In addition, the IC50 in data set [2] is 3.7 µg/mL (≈ 5.11 µM); in [4], 2 µg/mL (≈ 2.76 µM). Further, the results for the MIC in [2] and in data set [4] were 13.3 µg/mL (≈ 18.4 µM) and 10 µg/mL (≈ 13.8 µM), respectively.

Broadly, the IC50 is the midpoint of a concentration-inhibition curve. A word on the MIC: it is the lowest concentration that inhibits growth of the organism.

Values taken from ChEMBL document CHEMBL1153731, “Methicillin-resistant Staphylococcus aureus (MRSA)-active metabolites from Platanus occidentalis (American Sycamore)” (J Nat Prod, 2009).
